In ChEMBL document CHEMBL1212785, “In vitro potency of CXA-101, a novel cephalosporin, against Pseudomonas aeruginosa displaying various resistance phenotypes, including multidrug resistance” (2010) one finds MIC50, MIC90 and MIC data, which are given here for 8 molecules.

Values after ≈ are worked out from the molar mass of the structure shown.

Type in all cases: functional
For assay [1], the system named is Pseudomonas aeruginosa. The assay is described as follows: Antimicrobial activity against drug resistant Pseudomonas aeruginosa isolates by broth microdilution method. The gist of the method: (§1)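 Nonduplicate, nonurine, drug-resistant clinical isolates collected from 40 US hospitals, October 2005 to March 2008. MICs determined by CLSI reference broth microdilution. The cephalosporin was tested alone and with tazobactam fixed at 4 μg/ml. Comparators were tested by the same method. P. aeruginosa ATCC 27853 served as quality control, with ranges of 0.25 to 1 μg/ml for both regimens.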
For orientation: In broth dilution the organism is exposed to a series of concentrations in liquid medium.

Assay [2] has as its system Pseudomonas aeruginosa. Nature of the assay: Antimicrobial activity against multidrug resistant Pseudomonas aeruginosa isolates by broth microdilution method. The gist of the method: as §1
Assay [3] deals with Pseudomonas aeruginosa. The assay is described as follows: Antimicrobial activity against imipenem resistant Pseudomonas aeruginosa isolates by broth microdilution method. Summed up: as §1
For assay [4], the system named is Pseudomonas aeruginosa. The assay is described as follows: Antimicrobial activity against Ceftazidime resistant Pseudomonas aeruginosa isolates by broth microdilution method. The gist of the method:
as §1

Assay [5] has as its system Pseudomonas aeruginosa. Nature of the assay: Antimicrobial activity against piperacillin-tazobactam resistant Pseudomonas aeruginosa isolates by broth microdilution method. The gist of the method:
as §1

For assay [6], the system named is Pseudomonas aeruginosa. Nature of the assay: Antimicrobial activity against tobramycin resistant Pseudomonas aeruginosa isolates by broth microdilution method. Summed up: as §1

Broadly, the MIC50 is an inhibitory concentration at the 50% level, which refers to growth in some studies and to a panel of isolates in others. By MIC90 is commonly meant the lowest concentration that inhibits either 90% of growth or 90% of the strains tested, depending on the study. As to `CO/N=C(\C(=O)N[C@@H]1C(=O)N2C(C(=O)[O-])=C(C[N+]3(C)CCCC3)CS[C@H]12)c1csc(N)n1` [CEFEPIME], the MIC50 against Pseudomonas aeruginosa [1] was 16 µg/mL (≈ 33.3 µM); against Pseudomonas aeruginosa [2] it was 16 µg/mL (≈ 33.3 µM); in the assay with Pseudomonas aeruginosa [3], 8 µg/mL (≈ 16.6 µM); in the assay with Pseudomonas aeruginosa [4] it was 256 µg/mL (≈ 533 µM); in the assay with Pseudomonas aeruginosa [5] it was 16 µg/mL. The MIC90 against Pseudomonas aeruginosa [1] was 64 µg/mL (≈ 133 µM); against Pseudomonas aeruginosa [2] it was 64 µg/mL (≈ 133 µM); with Pseudomonas aeruginosa [3] it was 32 µg/mL (≈ 66.6 µM); with Pseudomonas aeruginosa [4] it was 256 µg/mL (≈ 533 µM); with Pseudomonas aeruginosa [5], 32 µg/mL.

On to `CC(C)(O/N=C(\C(=O)N[C@@H]1C(=O)N2C(C(=O)[O-])=C(C[n+]3ccccc3)CS[C@H]12)c1csc(N)n1)C(=O)O` [CEFTAZIDIME], for which the MIC50 came out at 16 µg/mL (≈ 29.3 µM) against Pseudomonas aeruginosa [1]; 64 µg/mL (≈ 117 µM) against Pseudomonas aeruginosa [2]; 16 µg/mL (≈ 29.3 µM) with Pseudomonas aeruginosa [3]; 16 µg/mL (≈ 29.3 µM) in the assay with Pseudomonas aeruginosa [4]; 32 µg/mL with Pseudomonas aeruginosa [5]. Besides, the MIC90 with Pseudomonas aeruginosa [1] came to 128 µg/mL (≈ 234 µM); against Pseudomonas aeruginosa [2], 256 µg/mL (≈ 468 µM); against Pseudomonas aeruginosa [3] it was 128 µg/mL (≈ 234 µM); with Pseudomonas aeruginosa [4], 64 µg/mL (≈ 117 µM); with Pseudomonas aeruginosa [5] it was 128 µg/mL.

Turning to `Cn1c(N)c(NC(=O)NCCN)c[n+]1CC1=C(C(=O)O)N2C(=O)[C@@H](NC(=O)/C(=N\OC(C)(C)C(=O)[O-])c3nsc(N)n3)[C@H]2SC1` [CEFTOLOZANE], the MIC50 was found to be 2 µg/mL (≈ 3 µM) with Pseudomonas aeruginosa [1]; 2 µg/mL (≈ 3 µM) in the assay on Pseudomonas aeruginosa [2]; 2 µg/mL (≈ 3 µM) in the assay on Pseudomonas aeruginosa [3]; 4 µg/mL (≈ 6 µM) against Pseudomonas aeruginosa [4]; 2 µg/mL with Pseudomonas aeruginosa [5]; 2 µg/mL (≈ 3 µM) against Pseudomonas aeruginosa [6]. In addition, the MIC90 is 2 µg/mL (≈ 3 µM) in the assay with Pseudomonas aeruginosa [1]; > 64 µg/mL against Pseudomonas aeruginosa [2]; 8 µg/mL (≈ 12 µM) against Pseudomonas aeruginosa [3]; 16 µg/mL (≈ 24 µM) against Pseudomonas aeruginosa [4]; 8 µg/mL in the assay with Pseudomonas aeruginosa [5]; 64 µg/mL (≈ 96 µM) in the assay on Pseudomonas aeruginosa [6].

In the case of `O=C(O)c1cn(C2CC2)c2cc(N3CCNCC3)c(F)cc2c1=O` [CIPROFLOXACIN], the MIC50 came out at 32 µg/mL (≈ 96.6 µM) with Pseudomonas aeruginosa [2]; 8 µg/mL (≈ 24.1 µM) against Pseudomonas aeruginosa [3]; 2 µg/mL (≈ 6.04 µM) in the assay on Pseudomonas aeruginosa [4]; 1 µg/mL in the assay on Pseudomonas aeruginosa [5]; 32 µg/mL (≈ 96.6 µM) with Pseudomonas aeruginosa [6]. For the same molecule, the MIC90 in the assay on Pseudomonas aeruginosa [2] amounted to 64 µg/mL (≈ 193 µM); with Pseudomonas aeruginosa [3], 64 µg/mL (≈ 193 µM); in the assay with Pseudomonas aeruginosa [4], 32 µg/mL (≈ 96.6 µM); in the assay with Pseudomonas aeruginosa [5] it was 32 µg/mL; against Pseudomonas aeruginosa [6], 128 µg/mL (≈ 386 µM).

One may read the MIC as the lowest concentration that inhibits growth of the organism. Read a high MIC as a need for much substance. Consider `C[C@@H](O)[C@H]1C(=O)N2C(C(=O)O)=C(SCCNC=N)C[C@H]12` [IMIPENEM ANHYDROUS], for which the MIC50 against Pseudomonas aeruginosa [1] turned out to be 8 µg/mL (≈ 26.7 µM); with Pseudomonas aeruginosa [2] it was 16 µg/mL (≈ 53.4 µM); in the assay on Pseudomonas aeruginosa [3] it was 16 µg/mL (≈ 53.4 µM); against Pseudomonas aeruginosa [4] it was 64 µg/mL (≈ 214 µM); in the assay on Pseudomonas aeruginosa [5], 64 µg/mL; in the assay with Pseudomonas aeruginosa [6], 128 µg/mL (≈ 428 µM). The MIC90 in the assay with Pseudomonas aeruginosa [1] was 32 µg/mL (≈ 107 µM); against Pseudomonas aeruginosa [2], 128 µg/mL (≈ 428 µM); against Pseudomonas aeruginosa [3] it was 32 µg/mL (≈ 107 µM); in the assay with Pseudomonas aeruginosa [4], 256 µg/mL (≈ 855 µM); with Pseudomonas aeruginosa [5], 256 µg/mL; against Pseudomonas aeruginosa [6], 256 µg/mL (≈ 855 µM). Also, the MIC in the assay with Pseudomonas aeruginosa [3] is 16 µg/mL (≈ 53.4 µM).

As to `C[C@H]1COc2c(N3CCN(C)CC3)c(F)cc3c(=O)c(C(=O)O)cn1c23.C[C@H]1COc2c(N3CCN(C)CC3)c(F)cc3c(=O)c(C(=O)O)cn1c23.O` [LEVOFLOXACIN], the MIC50 turned out to be 8 µg/mL in the assay with Pseudomonas aeruginosa [1]; 32 µg/mL in the assay with Pseudomonas aeruginosa [2]; 16 µg/mL in the assay on Pseudomonas aeruginosa [3]; 4 µg/mL against Pseudomonas aeruginosa [4]; 4 µg/mL in the assay on Pseudomonas aeruginosa [5]; 32 µg/mL against Pseudomonas aeruginosa [6]. Moreover, the MIC90 against Pseudomonas aeruginosa [1] was 64 µg/mL; against Pseudomonas aeruginosa [2] it was 128 µg/mL; against Pseudomonas aeruginosa [3], 64 µg/mL; against Pseudomonas aeruginosa [4], 64 µg/mL; in the assay with Pseudomonas aeruginosa [5] it was 64 µg/mL; with Pseudomonas aeruginosa [6] it was 128 µg/mL.

As to `C[C@@H](O)[C@H]1C(=O)N2C(C(=O)O)=C(S[C@@H]3CN[C@H](C(=O)N(C)C)C3)[C@H](C)[C@H]12` [MEROPENEM], the MIC50 was 8 µg/mL (≈ 20.9 µM) against Pseudomonas aeruginosa [1]; 16 µg/mL (≈ 41.7 µM) in the assay with Pseudomonas aeruginosa [2]; 16 µg/mL (≈ 41.7 µM) against Pseudomonas aeruginosa [3]; 4 µg/mL (≈ 10.4 µM) in the assay on Pseudomonas aeruginosa [4]; 2 µg/mL in the assay on Pseudomonas aeruginosa [5]; 16 µg/mL (≈ 41.7 µM) against Pseudomonas aeruginosa [6]. The MIC90 worked out at 32 µg/mL (≈ 83.4 µM) against Pseudomonas aeruginosa [1]; 128 µg/mL (≈ 334 µM) with Pseudomonas aeruginosa [2]; 32 µg/mL (≈ 83.4 µM) against Pseudomonas aeruginosa [3]; 32 µg/mL (≈ 83.4 µM) against Pseudomonas aeruginosa [4]; 32 µg/mL with Pseudomonas aeruginosa [5]; 128 µg/mL (≈ 334 µM) against Pseudomonas aeruginosa [6].

In the case of `NC[C@H]1O[C@H](O[C@H]2[C@H](O)[C@@H](O[C@H]3O[C@H](CO)[C@@H](O)[C@H](N)[C@H]3O)[C@H](N)C[C@@H]2N)[C@H](N)C[C@@H]1O` [TOBRAMYCIN], the MIC50 in the assay on Pseudomonas aeruginosa [1] was 2 µg/mL (≈ 4.28 µM); with Pseudomonas aeruginosa [2], 128 µg/mL (≈ 274 µM); against Pseudomonas aeruginosa [3] it was 1 µg/mL (≈ 2.14 µM); in the assay on Pseudomonas aeruginosa [4] it was 1 µg/mL (≈ 2.14 µM); with Pseudomonas aeruginosa [5], 1 µg/mL; in the assay with Pseudomonas aeruginosa [6] it was 32 µg/mL (≈ 68.4 µM). The MIC90 was 128 µg/mL (≈ 274 µM) against Pseudomonas aeruginosa [1]; 256 µg/mL (≈ 548 µM) against Pseudomonas aeruginosa [2]; 64 µg/mL (≈ 137 µM) against Pseudomonas aeruginosa [3]; 4 µg/mL (≈ 8.56 µM) with Pseudomonas aeruginosa [4]; 4 µg/mL in the assay on Pseudomonas aeruginosa [5]; 128 µg/mL (≈ 274 µM) with Pseudomonas aeruginosa [6].
